Assay outcomes: PubChem BioAssay, several laboratories
Mdm2 ligase inh = MDM2-luciferase reporter signal enhancers, primary screen, MDM2 E3 ligase inhibitor project, cell-based, luminescence, 1536-well. E3 ubiquitin-protein ligase Mdm2 (Homo sapiens), Q00987. cell-based MDM2 ubiquitination luciferase reporter, 2 h; 0 = plate control, 100 = twice control, blank-subtracted. signal enhancement, % at 5 µM. hit rate 0.11% among 210,000. AID 1230, 2008;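 active means signal enhancement of 30% or more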;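 further: luminescence tracks abundance of the self-degrading MDM2-luciferase fusion protein; higher signal means inhibition of MDM2 E3 ligase activity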
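Test system: stable mammalian line carrying autodegrading MDM2–luciferase fusion reporter; quantity: 2000 cells in each well; times: 4 h cell settling then 2 h compound exposure, 37 °C; detection: luminescence with SteadyLite reagent, 15 min at room temperature; evaluation: percent signal gain over controls, blank-subtracted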
PKD1 kinase inh = inhibitors of human PKD1 kinase, biochemical, fluorescence polarization. Serine/threonine-protein kinase D1 (Homo sapiens), Q15139. hit rate 0.056% among 200,000. PKD1 kinase fluorescence polarization assay. AID 797, 2007. inhibition, % (concentration not given with the values); in the data active means inhibition above about 50%
Target sequence (Q15139 whole entry, looked up): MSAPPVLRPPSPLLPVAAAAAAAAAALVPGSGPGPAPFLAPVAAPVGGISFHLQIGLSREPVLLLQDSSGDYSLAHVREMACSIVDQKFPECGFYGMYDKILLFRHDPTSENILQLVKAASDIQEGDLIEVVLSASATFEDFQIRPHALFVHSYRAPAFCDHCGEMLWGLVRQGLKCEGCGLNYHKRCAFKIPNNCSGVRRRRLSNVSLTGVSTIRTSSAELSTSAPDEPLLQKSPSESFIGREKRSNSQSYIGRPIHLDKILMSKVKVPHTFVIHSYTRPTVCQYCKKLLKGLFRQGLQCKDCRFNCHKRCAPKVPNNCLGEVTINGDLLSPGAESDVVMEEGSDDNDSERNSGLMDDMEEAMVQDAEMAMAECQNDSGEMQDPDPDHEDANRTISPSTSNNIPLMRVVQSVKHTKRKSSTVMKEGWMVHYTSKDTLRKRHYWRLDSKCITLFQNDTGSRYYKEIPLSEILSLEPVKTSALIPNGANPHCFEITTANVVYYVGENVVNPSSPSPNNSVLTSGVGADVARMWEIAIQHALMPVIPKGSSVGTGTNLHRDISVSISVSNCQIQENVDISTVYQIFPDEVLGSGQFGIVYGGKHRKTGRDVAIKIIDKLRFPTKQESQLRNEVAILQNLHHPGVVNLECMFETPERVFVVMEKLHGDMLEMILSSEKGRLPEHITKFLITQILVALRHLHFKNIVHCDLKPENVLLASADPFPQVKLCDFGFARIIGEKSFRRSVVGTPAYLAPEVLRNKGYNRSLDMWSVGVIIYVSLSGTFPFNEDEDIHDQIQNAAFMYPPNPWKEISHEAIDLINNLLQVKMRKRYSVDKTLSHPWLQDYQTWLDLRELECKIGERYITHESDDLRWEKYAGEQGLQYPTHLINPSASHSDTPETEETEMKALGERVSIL
m-calpain inh = inhibitors of pig calpain II, primary screen, biochemical, fluorogenic peptide substrate, 1536-well. inhibition, % at 16 µM. hit rate 0.37% among 220,000. purified calpain II, 30 min;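 active means inhibition above about 50%, limit read from the data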
ROMK primary = ROMK potassium channel modulators, primary screen, cell-based, thallium flux, MLSMR library; ATP-sensitive inward rectifier potassium channel 1 (Homo sapiens), P48048; Tet-inducible ROMK, thallium flux fluorescence; actives lie on both sides; B-score at 10 µM; hit rate 2% among 130,000; AID 1918, 2009;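 active means signal ratio slope over the read window, or its plate-corrected B-score, at least 3 SD from the plate mean, either direction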;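 further: B-score of the F/F0 ratio slope over 7 to 12 s after thallium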
Arbovirus inh = antivirals against arbovirus infection, primary screen, cell-based, full library, 10K replicate subset; arbovirus infection cell-based antiviral screen; inhibition, % at 10 µM; hit rate 0.37% among 200,000; AID 1251, 2008; in the data active means inhibition above about 30%
Cl transport mod = KCC2 cotransporter modulators, thallium flux, primary screen, cell-based, HEK293 KCC2, FluoZin-2 fluorescence, MLSMR | Solute carrier family 12 member 5 (Homo sapiens), Q9H2X9 | KCC2 cells, thallium flux FluoZin-2 fluorescence | B-score of Tl+ flux slope (higher = more flux/activation; lower = inhibition) at 10 µM | hit rate 2.2% among 190,000;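 active means thallium flux slope and its plate-corrected score both differing from the plate sample mean at a set confidence after two filtering rounds, in either direction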;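 further: slope of fluorescence scaled to starting intensity during 10 to 20 s after thallium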
ROMK hit retest = ROMK channel modulator hit retest, confirmation, cell-based, thallium flux, duplicate, resupplied hits; normalized thallium flux (F/F0 slope) at 10 µM; hit rate 54% among 3,000; shares compounds with ROMK primary; AID 1917, 2009; fluorescence ratio; stronger effect = lower value;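 active means Flux at 10 µM at least 3 SD below or above vehicle control mean in one or both replicates; inconclusive means no clear call, values can overlap the other calls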
Each line names hits and unclear results; the compound was inactive in the other large screens (follow-up assays come after a bar, where shown). Compounds with a hit are over-represented: about 3.7% of the library has one in this group of screens.

Cc1ccc(C(=O)Nc2ccccc2C(=O)NCc2ccco2)cc1S(=O)(=O)N1CCCCC1	none | ROMK hit retest inactive
Cc1ccc(NC(=O)C(=O)Nc2ccc(C)cn2)nc1	none
CCCc1cc(C(=O)Nc2ccccc2SC)no1	none (no result: ROMK primary) | ROMK hit retest inconclusive
Cc1cccn2c(=O)c(C=O)c(N3CCCCCC3)nc12	ROMK primary 2.1 | ROMK hit retest inactive
Cc1cccc(Oc2nc(CN3CCOCC3)nc3sc4c(c23)CCCC4)c1	none
CN(C)C(=O)c1ccc(NC(=O)COc2ccc([N+](=O)[O-])cc2)cc1	none
Cc1cc(Cl)n2ncc(-c3ccccc3)c2n1	none (no result: PKD1 kinase inh, ROMK primary, Arbovirus inh) | ROMK hit retest 0.063
CCOC(=O)c1c(N2C(=O)Nc3ccccc3N2O)n[nH]c1-c1cccc(OC)c1	none (no result: ROMK primary)
COc1ccc(C2(O)CCN(CCCCOc3ccccc3)CC2)cc1	ROMK primary -4.61 | ROMK hit retest 0.0609
Cc1ccc(CN2CCC(c3nc4ccc(Cl)cc4[nH]3)CC2)cc1	none (no result: ROMK primary, Cl transport mod) | ROMK hit retest inconclusive
Cc1nonc1C1CCCN1Cc1cn[nH]c1-c1ccc(-c2ccccc2)cc1 (stereo unspecified)	none
CCN(CC)CCNc1ccc2nnc(CCNS(=O)(=O)c3ccc(C)cc3)n2n1	none
CCC(C)c1cc(S(=O)(=O)N2CCOCC2)ccc1OC (stereo unspecified)	ROMK primary -3.7 | ROMK hit retest inconclusive
Cc1ccn2cc(C34CC5CC(CC(C5)C3)C4)nc2c1	none
CC(C)/C=N\NC(=O)CCCCC(=O)N/N=C/C(C)C	none (no result: ROMK primary) | ROMK hit retest inactive
O=C(CSc1nnc(-c2ccco2)n1CC1CCCO1)N1CCCCC1 (stereo unspecified)	none (no result: ROMK primary)
O=[N+]([O-])c1cccc(/C=C/c2nc3ccc([N+](=O)[O-])cc3[nH]2)c1	ROMK primary -5.2 | ROMK hit retest 0.042
Cn1cc(-c2nnc(-c3ccccc3)o2)c2ccccc21	none (no result: ROMK primary)
Cc1cccc2c3nc4ccccc4nc3n(CCCN3C(=O)c4ccccc4C3=O)c12	none (no result: ROMK primary) | ROMK hit retest 0.0651
Cc1noc(C)c1COc1ccc(CC(=O)NCc2ccccc2)cc1	ROMK primary 3.12 | ROMK hit retest 0.101
CCC(C)[C@H](NC(=O)Nc1cccc(Br)c1)C(=O)OC (stereo partly specified)	none
CC(C)N(CCNCC(O)COc1ccc(C(C)(C)c2ccccc2)cc1)C(C)C (stereo unspecified)	none
COC(=O)C(=Cc1ccccc1[N+](=O)[O-])C(=O)OC	ROMK primary -2.6 (no result: PKD1 kinase inh, Arbovirus inh) | ROMK hit retest 0.051
COc1cc(C(=O)Nc2ccc3c(c2)OCO3)ccc1OCc1c(C)noc1C	none
O=C(O)c1cc2nc(C3CC3)cc(C(F)(F)F)n2n1	none (no result: ROMK primary)
COCCCNC(=O)CN1C(=O)/C(=C/c2ccccc2)Sc2ccccc21	none (no result: Mdm2 ligase inh, PKD1 kinase inh, ROMK primary, Arbovirus inh)
Cc1nc(N)nc(N)c1/C=C/C(C)(C)c1ccc(Cl)cc1	ROMK primary -3.8 | ROMK hit retest 0.064
Cc1nnsc1Sc1ccccc1	none
CCOc1ccccc1C1C(C(=O)OC)=C(N)OC2=C1C(=O)CCC2 (stereo unspecified)	none (no result: ROMK primary) | ROMK hit retest inactive
O=C(O)CCCCCN1C(=O)/C(=C/c2ccncc2)SC1=S	ROMK primary -4.2 | ROMK hit retest 0.048
CCOC(=O)C(=NCCCN(C)C)NNc1cc(C(F)(F)F)ccc1Cl	ROMK primary -2.7 | ROMK hit retest 0.059
CC(NC(=O)CCCOc1ccc(Cl)cc1)c1ccccc1 (stereo unspecified)	none
COc1ccc(C(c2nnnn2CCc2ccccc2)N2CCN(C3CCCC3)CC2)cc1 (stereo unspecified)	none (no result: ROMK primary)
CC(C)c1nc(SCC(=O)Nc2ccc(N3CCOCC3)cc2)c2ccccc2n1	none
CN1CCS/C1=C/C=C1\SC(=S)N(CC(=O)O)C1=O	none (no result: ROMK primary)
COc1cc(/C=C(\C#N)c2nc3ccccc3[nH]2)cc(OC)c1O	none (no result: ROMK primary, Cl transport mod) | ROMK hit retest 0.038
N#Cc1sc2nc3c(cc2c1N)CCCC3	none | ROMK hit retest 0.1
CCC(C)[C@H](NC(=O)N1CCN(C)CC1)C(=O)OC (stereo partly specified)	none (no result: ROMK primary)
COc1ccc(Nc2ncnc3c2cnn3Cc2ccccc2)cc1OC	none (no result: ROMK primary)
CCCCCc1ccc(OCCC[n+]2ccccc2)c(CCCCC)c1	none (no result: PKD1 kinase inh, ROMK primary, Arbovirus inh) | ROMK hit retest 0.06
O=[N+]([O-])c1ccc(S(=O)(=O)N2CCN(Cc3c[nH]c4ccccc34)CC2)cc1	ROMK primary -2.7 | ROMK hit retest 0.056
COc1ccc2c(c1)Cc1sc(NC(=O)c3cccs3)nc1-2	ROMK primary -4.1 | ROMK hit retest inactive
CS(=O)(=O)N1CCC(C(=O)Nc2ccccc2)CC1	none (no result: Cl transport mod)
COc1ccc(-c2nc(CS(=O)CC(=O)NCc3cccnc3)c(C)o2)cc1 (stereo unspecified)	none (no result: ROMK primary)
C=C1CN(CC(=O)OC)S(=O)(=O)c2ccccc21	none (no result: PKD1 kinase inh, ROMK primary, Arbovirus inh)
COc1cnc(-c2ccccn2)nc1Sc1ccccc1	none (no result: Cl transport mod) | ROMK hit retest inconclusive
Cc1ccc(NC(=O)NCC2CCN(Cc3cc(C)ccc3Cl)CC2)c(C)c1	ROMK primary -3.8 | ROMK hit retest 0.054
Cc1ccc(C)c(OCC(O)CN2CCC(CN3C(=O)c4cccc5cccc(c45)C3=O)CC2)c1 (stereo unspecified)	ROMK primary -4.7 | ROMK hit retest inconclusive
Cc1ccc(S(=O)(=O)NN2C(=O)/C(=C/c3cccn3C)SC2=S)cc1	none
Cc1nc2ccccc2c(=O)n1/N=C/c1ccccc1O	none (no result: PKD1 kinase inh, Arbovirus inh)
Cc1cccc(NC(=O)c2cc([N+](=O)[O-])ccc2NCC2CCCO2)n1 (stereo unspecified)	none
CC(=O)Nc1ccccc1-c1nc2ccc(C(=O)N3CCN(c4cc(C)ccc4C)CC3)cc2[nH]c1=O	none (no result: ROMK primary, Cl transport mod)
CC(C)c1nn2c(N)c(/C=C3\C=Nc4ccccc43)c(=O)nc2s1	none (no result: PKD1 kinase inh, ROMK primary, Arbovirus inh)
COc1ccc(-c2ccnc(SCC(=O)N3CCN(c4ccccc4)CC3)n2)cc1	none (no result: PKD1 kinase inh, Arbovirus inh)
CC(C)(C)C1CC=C2C(C#N)=C(N)C(C#N)(C#N)C(c3cccs3)C2C1 (stereo unspecified)	ROMK primary -3 (no result: Mdm2 ligase inh, m-calpain inh, Arbovirus inh) | ROMK hit retest 0.055
O=C(CSc1ncnc2scc(-c3ccccc3)c12)Nc1ccc(C(=O)O)cc1	none (no result: PKD1 kinase inh, ROMK primary, Arbovirus inh)
CCOC(=O)C(NC(C)=O)C(=O)Nc1ccc(C(C)(C)C)cc1 (stereo unspecified)	ROMK primary 3.5 | ROMK hit retest inactive
CCOC(=O)CCS(=O)(=O)c1nc(-c2ccccc2)cc(C(F)(F)F)n1	ROMK primary -4.4 | ROMK hit retest 0.055
CC(C)C(c1nnnn1Cc1ccccc1)N1CCN(Cc2ccc3c(c2)OCO3)CC1 (stereo unspecified)	none (no result: ROMK primary) | ROMK hit retest 0.056
Cc1ccc(C2(C)NC(=O)N(CC(=O)Nc3cc(S(=O)(=O)N4CCOCC4)ccc3C)C2=O)cc1 (stereo unspecified)	none
COCCn1c(SCC(=O)c2ccc(Cl)cc2)nnc1C(C)C	none
